In the EternaBench riboswitch data:

Tested on: MS2 coat protein
Assay: apparent Kd, MS2 coat protein; higher = weaker binding; RNA-MaP array; FMN 200 µM where present
Summary of the method: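 Designs were transcribed by stalled E. coli RNA polymerase on Illumina sequencing-chip clusters. They were titrated with SNAP-549-labelled MS2 coat protein from 0.7 or 1.5 nM, doubling to 3 µM, in 100 mM Tris-HCl pH 7.5, 80 mM KCl, 4 mM MgCl2, BSA, DTT, yeast tRNA and Tween-20, without and then with constant ligand. The apparent Kd is the median of filtered per-cluster fits after normalisation of green signal to red-channel RNA signal and control-cluster median Fmax.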

[1] = designed as: OFF switch for flavin mononucleotide, no ligand
[2] = ligand present: flavin mononucleotide, designed as: OFF switch for flavin mononucleotide
[3] = ligand present: flavin mononucleotide, designed as: ON switch for flavin mononucleotide
[4] = designed as: ON switch for flavin mononucleotide, no ligand

Sequence	apparent Kd [1]	apparent Kd [2]	apparent Kd [3]	apparent Kd [4]
GGAAAGUGAGGAUAUGGUAAAGUAAGUAUGUAGUAAGUAAUCCAGAAGGCACAUGAGGAUCACCCAUGUAAAUG	28.1 nM	35.7 nM	–	–
UGCUACGUUUCGUAGCAGUGUCAUCGAGAAGGCCCUGACAUGAGGAUCACCCAUGUUGUUACAUGGGAGGAUAUCGAUGAUACA	–	–	5.16 nM	–
GUGUACAGAGGAUAUAUAUGGGCAUGGAAACAUGCAACUUCACAUGAGGAUCACCCAUGUAGAAGGCUGUACAC	27.3 nM	182 nM	–	–
AACACGUGAGGAUAUACAUGAGGAUCACCCAUGUUGGUACAAUCCUGUCCGACUAUCCGUAGAAGGCAUUGACU	38.7 nM	–	–	–
GUGUACGGAGGAUAUGCUGGAAUCUAGCGAAGCUAGGUUCCACAUGAGGAUCACCCAUGUAGAAGGCUGUACAC	24.8 nM	14.2 nM	–	–
AUUAUGUUAGGAUAUGCUUAUGGUGGAUAAUCAGAUAUGAUGCAGAAGGGACAUGAGGAUCACCCAUGUACUGU	20.8 nM	23.6 nM	–	–
AAUUUACAUGAGGAUCACCCAUGUCAGGAUAUGGUUUUAUUUUUUUCUUUUCUUGAUUCCAGAAGGGACAGUUA	114 nM	63.9 nM	–	–
AGUAACAGAGGAUAUACUGUUUUAUGUGUUUAUUGUUUUAAACAUGAGGAUCACCCAUGUAGAAGGCUGAAUAA	30.9 nM	26.9 nM	–	–
UGUUGUAUUACAGGAUAUCUAGUAUUUUUAUGUAGAGAAGGGUAUUCACAUGAGGAUCACCCAUGUAUAUACGAGGAAGUUGUG	–	–	43.2 nM	39.7 nM
ACAAAUGGAGGAUAUACAUGAGGAUCACCCAUGUAUAUCCUACAUAUGUGAUAAUAAUGUAGAAGGCCAUUUGA	11.6 nM	11.4 nM	–	–
UAGCCCGGCCAGAAGGGAGCUAUACAUGAGGAUCACCCAUGUCACUGACUCAGGAUAUGGCGCGCUUGGUAUAAGUAUUCAUGG	–	–	5.46 nM	8.36 nM
AACCGACAUGAGGAUCACCCAUGUCAGGAUAUGGACUGACACCCAAAGGGUGGAGGAACCAGAAGGGACUGGGC	39.9 nM	101 nM	–	–
AAAAAACAUGAGGAUCACCCAUGUAAGGAUAUGCGAAAAAAAAAAAAAAAAAAAAAAAGCAGAAGGUACAAAAA	99.1 nM	94.9 nM	–	–
AAAAAGUCAGGAUAUCGAAAAAAAAAAAAAAAAAAAAAAAACGAGAAGGGACAUGAGGAUCACCCAUGUAAAAA	63.7 nM	69.6 nM	–	–
AUCAGCUCGUCAGGAUAUACGUCACUGCGUCGGCAGUGUGGUAAGAUCACAUGAGGAUCACCCAUGUAGAAGGGACGAGCUGAU	14.4 nM	280 nM	–	–
CAUUAACAUGAGGAUCACCCAUGUGAGGAUAUGAUAUUACUAGGACGGCUGUGAUCAAUCAGAAGGCACAUCUU	25 nM	30 nM	–	–
AUCCUGCGAGGAUAUACAUAGUGACGUCUGUUUGGUCUCAAACAUGAGGAUCACCCAUGUAGAAGGUGCGUCAC	66.3 nM	66.5 nM	–	–
AGAUUCAUGGCCCGUUCGGGCCCACAUGAGGAUCACCCAUGUGAGGAUAUGAUGUACCUGAUUCAUCAGAAGGCGCAUGCGAAA	7.32 nM	20.5 nM	–	–
GUUUUCACAUGAGGAUAUGCUCGCAUUUCAAGAGCAGAAGGUAUGUCUUUAGACAUGAGGAUCACCCAUGUAUUUAUCAUUGAA	–	–	28.4 nM	91.1 nM
UUAAAUCGAAACAUGAGGAUCACCCAUGUGUUGUAAUUAAUAUAGGAUAUGUGUAUACUUUUAUGACAGAAGGAUGAUAAUACU	–	–	14.4 nM	21.5 nM
GCGGCCAACGUAGGAUAUCUUCAGCCACAGCACAUUGCUGUACAUGAGGAUCACCCAUGUCCUGGAGAGAAGGACGGACGGCAG	–	–	8.73 nM	37.7 nM
CAUAUGUGCGGAGGAUAUGGGUGAAUCGGAUCGACAUGAGGAUCACCCAUGUAGCUCUUUGGCAUCUAGAAGGCCGGAUGAACG	–	–	111 nM	25.9 nM

Sequence	apparent Kd [1]	apparent Kd [2]	apparent Kd [3]	apparent Kd [4]
GUGUACAGAGGAUAUAUAUGAGCAUGGAAACAUGCAACUUCACAUGAGGAUCACCCAUGUAGAAGGCUGUACAC	14.2 nM	14.3 nM	–	–
CGCUGCCACGCAGGAUAUGCAUUGGAUUCCAAUGCAGAAGGGCGAUUACAUGAGGAUCACCCAUGUGUUGGCAGUGAAGAAGAG	–	–	77.9 nM	1230 nM
AAUUAGGUCACAGGAUAUACAACAACCAAUGCUGUAGAAGGGUGUCACAUACUUAGCUGACAUGAGGAUCACCCAUGUAUCCAC	–	–	68.2 nM	172 nM
GGGUACAUCGGAGGAUAUCAUGUAAAUACAUGAGGAUCACCCAUGUCGAUGGAGACAUCGGAGACUGAGAAGGCCGAUGUACCG	–	–	7.18 nM	41.8 nM
GUAGCGCUUGACAUGAGGAUCACCCAUGUUAGAUUGUUAUGUCAGGAUAUAGUCUAGAAACUAGACUAGAAGGGAUAUGCUACU	–	–	39.8 nM	251 nM
AAGAACUUAGGAUAUACAUGAGGAUCACCCAUGUAGCUUCACUUGGGCCUGAGCCCGUGUAGAAGGAAGAAAAU	87.9 nM	59 nM	–	–
CCUCUACAUGAGGAUCACCCAUGUGAGGAUAUCAAAGCCAGAGCGGAUCUCCGGCCCAUGAGAAGGUGCAUGGA	19.8 nM	70.8 nM	–	–
CACGUCUGAGGAUAUCGUUUUUUGUACAUGAGGAUCACCCAUGUCCAAUUUUGUAUAUUACGAGAAGGCAGUGGAA	12.9 nM	19.7 nM	–	–
AUACAUGAGGAUCACCCAUGUUACAUGGGCUAGUUUUAACGUAGAAGGAUGUUAUUAUUAUUAGCAUAGGAUAUACAAUUUGAA	274 nM	248 nM	–	–
AGGAGGUCAGGAUAUGCUGCUCGUCACUUGCGUGAUGAGUAGCAGAAGGGACAUGAGGAUCACCCAUGUAAAGA	55.7 nM	95.7 nM	–	–
CUGAUGUUAGGAUAUCAGGCGCCCGCCACUGGCAGGGCGCAUGAGAAGGGACAUGAGGAUCACCCAUGUAGUAA	27.5 nM	46.1 nM	–	–
AUAAAACAUGAGGAUCACCCAUGUAAUAAGAACCGAGGAUAUGGAAAUAAUAAUAAUAAACCAGAAGGUGGUGAUC	–	–	326 nM	146 nM
UAGAAUCGAGGAUAUACAUGAGGAUCACCCAUGUGUUGCCGCAUGAUGUGAUCGUCAGGUAGAAGGCGAUUAUA	25.4 nM	18.7 nM	–	–
CCUCGUUGGGAGGAUAUCCUUUUGGUUGGAGGAGGAGAAGGCUCGACAUGAGGAUCACCCAUGUGGGAUUUCCU	74.8 nM	211 nM	–	–
GGACGUCACAUUAACAUGAGGAUCACCCAUGUCAAAAGACAUGAGGAUAUGGAUCCGAAAAGGAUCCAGAAGGCAUGGACGUCC	–	–	36.6 nM	555 nM
GUGGUACAUGAGGAUCACCCAUGUUAGGAUAUCGCGUGAGGUUUUACUUCCGCGCGCGCGAGAAGGGACGUCUU	26.8 nM	22.8 nM	–	–
UAUAUAUAGUAAGGAUAUGUAUUAAUCUUAUAAACAGAAGGUACUGACAUGAGGAUCACCCAUGUUUUAGUGUGGGCAUGUAGA	78.1 nM	103 nM	–	–
GACCGCGAGGGAGGAUAUGGAGCCUUAUUGGCUCCAGAAGGUCCAUAAGGGACAUGAGGAUCACCCAUGUGGGUUGAAGCGGUC	–	–	57.2 nM	155 nM
UGUUAGUAGACAGGAUAUUGAAUGUUAAGUAUUAACAUGAGGAUCACCCAUGUAUUAGAUUGGUACAAGAAGGGUCAAGUUUGU	–	–	653 nM	380 nM
GGUUGUCAUAGUCAUCCUUUCCGUACAUGAGGAUCACCCAUGUAGGAUAUGCUACUCUCGGUGUGGCAGAAGGGCGUGUGUCUU	18.2 nM	18.8 nM	–	–
GUGGUUGUCGUAGGAUAUGUAGGAUAUUCCUACAUGAGGAUCACCCAUGUUCGCAUGGAAGAAGGACAGAAGGACGAUGACCAU	–	–	10.7 nM	1020 nM
